Measurements taken from ChEMBL document CHEMBL1156597, “Structure-activity relationship of kahalalide F synthetic analogues” (J Med Chem, 2008).

Experiments:
DU-145 = assay: Cytotoxicity against human DU145 cells after 48 hrs by SRB assay; format: functional, cell-based; conditions: Homo sapiens, DU-145, 48 h; for CC50: read-out: LC50 (the source's name)
Summary of the method: (§1)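 Cells grown in RPMI 1640 with 10% FBS and penicillin/streptomycin at 37 °C and 5% CO₂, trypsinized, then seeded at 5 × 10³/well. After 18 h drug-free attachment, samples in DMSO/EtOH/PBS (0.5:0.5:99) were added for 48 h continuous exposure. Cells were fixed with cold TCA (1 h, 4 °C) and stained with SRB (10 min). Tris-solubilized stain read at 490 nm. Triplicate wells, mean ± SD; GI₅₀ derived.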

LNCaP = assay: Cytotoxicity against human LNcaP cells after 48 hrs by SRB assay; format: functional; conditions: for CC50: read-out: LC50 (the source's name); summary of the method: as §1
[1] = Cytotoxicity against human IGROV cells after 48 hrs by SRB assay; format: functional; conditions: for CC50: read-out: LC50 (the source's name); summary of the method: as §1
[2] = Cytotoxicity against human IGROV-ET cells after 48 hrs by SRB assay; format: functional; conditions: for CC50: read-out: LC50 (the source's name); summary of the method: as §1
SK-BR-3 = assay: Cytotoxicity against human SKBR3 cells after 48 hrs by SRB assay; format: functional; conditions: SK-BR-3, 48 h; for CC50: read-out: LC50 (the source's name); summary of the method: as §1
SK-MEL-28 = assay: Cytotoxicity against human SK-MEL-28 cells after 48 hrs by SRB assay; format: functional, cell-based; conditions: Homo sapiens, SK-MEL-28, 48 h; for CC50: read-out: LC50 (the source's name); summary of the method: as §1
A549 = assay: Cytotoxicity against human A549 cells after 48 hrs by SRB assay; format: functional, cell-based; conditions: Homo sapiens, A549, 48 h; for GI50: read-out: GI50; summary of the method: as §1
K562 = assay: Cytotoxicity against human K562 cells after 48 hrs by SRB assay; format: functional; conditions: K562, 48 h; for CC50: read-out: LC50 (the source's name); summary of the method: as §1
PANC-1 = assay: Cytotoxicity against human PANC1 cells after 48 hrs by SRB assay; format: functional; conditions: PANC-1, 48 h; for CC50: read-out: LC50 (the source's name); summary of the method: as §1
HT-29 = assay: Cytotoxicity against human HT29 cells after 48 hrs by SRB assay; format: functional, cell-based; conditions: Homo sapiens, HT-29, 48 h; for CC50: read-out: LC50 (the source's name); summary of the method: as §1
LoVo [3] = assay: Cytotoxicity against human LoVo cells after 48 hrs by SRB assay; format: functional; conditions: for CC50: read-out: LC50 (the source's name)
LoVo [4] = assay: Cytotoxicity against human doxorubicin resistant LoVo cells after 48 hrs by SRB assay; format: functional; conditions: for CC50: read-out: LC50 (the source's name); summary of the method: as §1
HeLa = assay: Cytotoxicity against human HeLa cells after 48 hrs by SRB assay; format: functional; conditions: for CC50: read-out: LC50 (the source's name); summary of the method: as §1
[5] = Cytotoxicity against human HeLa-APL cells after 48 hrs by SRB assay; format: functional; summary of the method: as §1

| Compound | GI50 (DU-145; read-out: GI50) [nM] | CC50 (DU-145) [nM] | GI50 (LNCaP) [nM] | TGI (LNCaP) [nM] | CC50 (LNCaP) [nM] | GI50 [1] [nM] | GI50 ([1]; read-out: GI50) [nM] | CC50 [1] [nM] | GI50 [2] [nM] | CC50 [2] [nM] | CC50 (SK-BR-3) [nM] | CC50 (SK-MEL-28) [nM] | LC50 (A549) [µM] | CC50 (K562) [nM] | CC50 (PANC-1) [nM] | CC50 (HT-29) [nM] | CC50 (LoVo [3]) [nM] | CC50 (LoVo [4]) [nM] | CC50 (HeLa) [nM] | LC50 (concentration giving 50% net cell kill) [5] [nM] | other results |
| --- | --- | --- | --- | --- | --- | --- | --- | --- | --- | --- | --- | --- | --- | --- | --- | --- | --- | --- | --- | --- | --- |
| C/C=C1\NC(=O)[C@H](Cc2ccccc2)NC(=O)[C@@H](C(C)C)NC(=O)[C@@H]([C@H](C)CC)NC(=O)[C@H](NC(=O)[C@H](NC(=O)[C@H](CCCN)NC(=O)[C@H]2CCCN2C(=O)[C@H](NC(=O)[C@@H](NC(=O)[C@H](CCC(=O)O)NC(=O)[C@H](NC(=O)CCCC(C)C)C(C)C)C(C)C)C(C)C)[C@H](C)CC)[C@H](C)OC(=O)[C@H](C(C)C)NC1=O | 2480 | 1370 | 1070 | 949 | 838 | 498 | 857 | 483 | 849 | 639 | 356 | 1470 | 7.08 | 1960 | 1740 | 422 | 292 | 294 | 1100 | 956 | TGI (DU-145): 2630 nM; GI50 ([2]; read-out: GI50): 1130 nM; TGI (A549): 1450 nM; GI50 (A549): 1630 nM; GI50 (HeLa): 2550 nM; TGI (HeLa): 2500 nM; GI50 [5]: 2060 nM; TGI [5]: 1890 nM |
| C/C=C1\NC(=O)[C@H](Cc2ccccc2)NC(=O)[C@@H](C(C)C)NC(=O)[C@@H]([C@H](C)CC)NC(=O)[C@H](NC(=O)[C@H](NC(=O)[C@H](CCCN)NC(=O)[C@H]2CCCN2C(=O)[C@H](NC(=O)[C@@H](NC(=O)[C@@H]2CCCN2C(=O)[C@H](NC(=O)CCCC(C)C)C(C)C)C(C)C)C(C)C)[C@H](C)CC)[C@H](C)OC(=O)[C@H](C(C)C)NC1=O |  | 1430 |  |  | 982 | 280 | 4520 | 585 |  | 920 | 302 | 1670 | 4.69 | 1920 | 2280 | 4310 | 3380 | 396 | 967 | 934 | TGI (SK-MEL-28): 2330 nM; GI50 (SK-MEL-28; read-out: GI50): 2440 nM; TGI (A549): 1530 nM; GI50 (A549): 1610 nM; GI50 (K562): 1480 nM; TGI (K562): 1690 nM; GI50 (PANC-1): 5.14 µM; TGI (PANC-1): 4.52 µM; GI50 (HT-29): 4630 nM; TGI (HT-29): 4480 nM; GI50 (LoVo [3]): 4660 nM; TGI (LoVo [3]): 4050 nM; GI50 (LoVo [4]): 2860 nM; TGI (LoVo [4]): 2330 nM |
| C/C=C1\NC(=O)[C@H](Cc2ccccc2)NC(=O)[C@@H](C(C)C)NC(=O)[C@@H]([C@H](C)CC)NC(=O)[C@H](NC(=O)[C@H](NC(=O)[C@H](CCCNC(=O)CCCC[C@@H]2SC[C@@H]3NC(=O)N[C@@H]32)NC(=O)[C@H]2CCCN2C(=O)[C@H](NC(=O)[C@@H](NC(=O)[C@@H](NC(=O)[C@H](NC(=O)CCCC(C)C)C(C)C)[C@@H](C)O)C(C)C)C(C)C)[C@H](C)CC)[C@H](C)OC(=O)[C@H](C(C)C)NC1=O | 854 | 814 | 816 | 810 | 805 | 351 | 369 | 342 | 488 | 385 | 90.5 | 974 | 0.128 | 1680 | 2010 | 164 | 288 | 2180 | 716 | 996 | GI50 (DU-145): 836 nM; GI50 ([2]; read-out: GI50): 618 nM; TGI (SK-BR-3): 267 nM; GI50 (SK-BR-3; read-out: GI50): 322 nM; GI50 (SK-MEL-28): 974 nM; GI50 (SK-MEL-28; read-out: GI50): 959 nM; GI50 (PANC-1): 1.99 µM; TGI (PANC-1): 2.36 µM; GI50 (HT-29): 362 nM; TGI (HT-29): 316 nM; GI50 (LoVo [3]): 317 nM; TGI (LoVo [3]): 303 nM; GI50 (LoVo [4]): 328 nM; TGI (LoVo [4]): 354 nM; GI50 (HeLa): 382 nM; TGI (HeLa): 580 nM; GI50 [5]: 985 nM; TGI [5]: 989 nM |
